ChEMBL document CHEMBL1137735, “Novel 4H-1,3,4-oxadiazin-5(6H)-ones with hydrophobic and long alkyl chains: design, synthesis, and bioactive diversity on inhibition of monoamine oxidase, chitin biosynthesis and tumor cell” (Eur J Med Chem, 2009)
The source made the active and inactive calls. The rule behind the calls is not given here.

Assays:
[1] = Inhibition of rat brain mitochondrial MAO by kynuramine fluorimetric assay
Rattus norvegicus [2] = species on record: Rattus norvegicus; test: Inhibition of rat brain mitochondrial MAO at 0.01 mmol/L by kynuramine fluorimetric assay
Rattus norvegicus [3] = species on record: Rattus norvegicus; test: Inhibition of rat brain mitochondrial MAO at 0.1 mmol/L by kynuramine fluorimetric assay
Rattus norvegicus [4] = species on record: Rattus norvegicus; test: Inhibition of rat brain mitochondrial MAO at 1 mmol/L by kynuramine fluorimetric assay
Saccharomyces cerevisiae [5] = test: Inhibition of chitin synthase-mediated chitin synthesis in yeast at 250 uM by high throughput assay
Procedure, shortened: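 Yeast Saccharomyces cerevisiae cell extracts used as chitin synthase source in a modified non-radioactive chitin synthase assay; compounds screened at a single fixed level.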

Saccharomyces cerevisiae [6] = test: Inhibition of chitin synthase-mediated chitin synthesis in yeast by high throughput assay
Procedure, shortened: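 Enzyme source is Saccharomyces cerevisiae cell extract, run in a modified non-radioactive chitin synthase assay; five serial dilutions per compound tested to follow concentration dependence.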

Rattus norvegicus [7] = species on record: Rattus norvegicus; test: Inhibition of rat brain mitochondrial MAO at 0.008 mmol/L by kynuramine fluorimetric assay
Rattus norvegicus [8] = species on record: Rattus norvegicus; test: Inhibition of rat brain mitochondrial MAO at 0.08 mmol/L by kynuramine fluorimetric assay
Rattus norvegicus [9] = species on record: Rattus norvegicus; test: Inhibition of rat brain mitochondrial MAO at 0.8 mmol/L by kynuramine fluorimetric assay
A549 = test: Cytotoxicity against human A549 cells by SRB assay; format: functional, cell-based
Procedure, shortened: (§1)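 Growth inhibition of human lung A-549 and prostate PC-3 cancer cell lines, read out by sulforhodamine B dye staining; IC50 taken as the concentration giving 50% inhibition.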

PC-3 = test: Cytotoxicity against human PC3 cells by SRB assay; format: functional, cell-based; procedure, shortened: as §1

Row | Compound | IC50 [1] | inhibition (Rattus norvegicus [2]) | inhibition (Rattus norvegicus [3]) | inhibition (Rattus norvegicus [4]) | inhibition (Saccharomyces cerevisiae [5]) | other results
1 | CCc1ccc(C(=O)NNCCC#N)cc1 | 240 µM | 2.8% | 37% | 71.2% |  | 
2 | CCCCC(CCCC)NNC(=O)c1ccc2c(c1)OCO2 |  | 0% | 13.8% | 62.8% |  | 
3 | CCCCC(CCCC)N1N=C(c2cccnc2OCC)OCC1=O |  |  |  |  | 98% | inhibition (Saccharomyces cerevisiae [6]): Dose-dependent effect
4 | CCCCC(CCCC)N1N=C(c2ccc(CC)cc2)OCC1=O |  |  |  |  | Active | 
5 | CCCCC(CCCC)N1N=C(c2ccc(Cl)cc2Cl)OCC1=O |  |  |  |  | Active | 
6 | CCCCC(CCCC)N1N=C(c2ccc(Cl)cc2)OCC1=O | 420 µM |  |  |  | Active | inhibition (Rattus norvegicus [7]): 11.2%; inhibition (Rattus norvegicus [8]): 28.2%; inhibition (Rattus norvegicus [9]): 58.8%; IC50 (A549): 24.8 µM
7 | CCCCC(CCCC)NNC(=O)c1cc(OC)c(OC)c(OC)c1 | 2300 µM | 4.67% | 8.16% | 35.5% |  | 
8 | CCCCC(CCCC)NNC(=O)c1ccc(Cl)cc1Cl |  | 9.33% | 3.52% | 10.5% |  | 
9 | CCCCC(CCCC)NNC(=O)c1ccccc1Cl |  | 6.4% | 5.13% | 14.2% |  | 
10 | CCCCC(CCCC)N1N=C(c2cc(OC)c(OC)c(OC)c2)OCC1=O | 410 µM |  |  |  | Active | inhibition (Rattus norvegicus [7]): 14%; inhibition (Rattus norvegicus [8]): 23.5%; inhibition (Rattus norvegicus [9]): 61.4%; IC50 (A549): 9.91 µM; IC50 (PC-3): 14.4 µM
11 | CCCCC(CCCC)N1N=C(c2cc(C)cc(C)c2)OCC1=O |  |  |  |  | Active | 
12 | N#CCCN1N=C(c2ccccc2)OCC1=O |  |  |  |  |  | Activity (Saccharomyces cerevisiae [5]): Active
13 | C[C@@H]([C@H](N)C(=O)N[C@H](C(=O)O)[C@H]1O[C@@H](n2ccc(=O)[nH]c2=O)[C@H](O)[C@@H]1O)[C@H](O)c1ccc(O)cn1 |  |  |  |  |  | inhibition (Saccharomyces cerevisiae [6]): Dose-dependent effect
14 | O=C(NC(=O)c1c(F)cccc1F)Nc1ccc(Cl)cc1 |  |  |  |  | inactive | 
15 | CCCCC(CCCC)NNC(=O)c1cccnc1OCC |  | 0% | 6.09% | 21.7% |  | 
16 | CCCCC(CCCC)NNC(=O)c1ccc(Cl)cc1 | 2610 µM | 7.52% | 2.71% | 28.6% |  | 

Now from value to compound, other results behind:

Row | IC50 [1] | inhibition (Rattus norvegicus [2]) | inhibition (Rattus norvegicus [3]) | inhibition (Rattus norvegicus [4]) | inhibition (Saccharomyces cerevisiae [5]) | Compound | other results
17 |  |  |  |  | 95% | CCCCOC(=O)CCN1N=C(c2cccc(C)c2)OCC1=O | inhibition (Saccharomyces cerevisiae [6]): Dose-dependent effect
18 | 600 µM |  |  |  | Active | CCCCC(CCCC)N1N=C(c2ccc3ccccc3c2)OCC1=O | inhibition (Rattus norvegicus [7]): 12.8%; inhibition (Rattus norvegicus [8]): 20.3%; inhibition (Rattus norvegicus [9]): 54.6%; IC50 (A549): > 100 µM; IC50 (PC-3): 42.5 µM
19 | 430 µM |  |  |  | Active | CCc1ccc(C2=NN(CCC#N)C(=O)CO2)cc1 | inhibition (Rattus norvegicus [7]): 9.73%; inhibition (Rattus norvegicus [8]): 25.5%; inhibition (Rattus norvegicus [9]): 59.7%; IC50 (A549): > 100 µM; IC50 (PC-3): > 100 µM
20 |  | 0% | 8.47% | 33.1% |  | CCCCC(CCCC)NNC(=O)c1ccc2ccccc2c1 | 
21 |  |  |  |  | Active | CCCCC(CCCC)N1N=C(c2ccc3c(c2)OCO3)OCC1=O | 
